Measured values as given in ChEMBL document CHEMBL5032534, “COUPY Coumarins as Novel Mitochondria-Targeted Photodynamic Therapy Anticancer Agents” (J Med Chem, 2021).
Blank lines part the entries; values can stand above or below the compound they belong to. Activity calls are given as the source filed them. The calls are words filed in the database; no cut-off is given here.

Legend:
[1] = Selectivity index, ratio of IC50 for cytotoxicity against BGM cells assessed as reduction in cell viability in dark to IC50 for cytotoxicity against human HeLA cells assessed as reduction in cell viability in dark; format: toxicity, cell-based; conditions: African green monkey (BGM cells), BGM cells versus HeLa cells, read-out: Ratio IC50
How it was run: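 Selectivity factor is the dark IC50 in BGM normal renal cells over the dark IC50 in HeLa cells. Both come from the MTT phototoxicity procedure without irradiation.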

[2] = test system: HeLa; test: Induction of superoxide anion generation in human HeLa cells assessed as increase in DHE fluorescence at 5 uM incubated for 1 hr in dark followed by irradiation with visible light for 1 hr under hypoxic condition in presence of tiron by DHE staining based flow cytometric analysis; conditions: time 2.0 hrs
[3] = test system: HeLa; test: Effect on cell cycle distribution in human HeLa cells assessed as reduction in G1 phase population at 0.5 uM preincubated for 30 mins in dark followed by light irradiation for 1 hr by RNase/propidium iodide staining based FACS analysis; format: functional; conditions: time 1.5 hrs
How it was run: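 HeLa cells were seeded at 1.5 × 10^5/well and treated for 0.5 h, with or without 1 h visible-light irradiation, followed by 24 h recovery. Cells were fixed in ice-cold 70% ethanol for 1 h and stained with PI (40 μg/mL) plus RNase (1 μg/mL) for 30 min at 310 K. Analysis was by flow cytometry in the FL2-A channel. At least two independent experiments, n = 3.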

[4] = test system: HeLa; test: Induction of ROS generation in human HeLa cells at 5 uM incubated for 1 hr in dark followed by irradiation with visible light for 1 hr under hypoxic condition in presence of NaPyr by DCFH-DA staining based flow cytometric analysis; format: functional, cell-based; conditions: time 2.0 hrs
How it was run: (§1)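 HeLa cells were seeded at 2 × 10^4/well for 24 h under 21% or 2% O2. They were co-treated with 5 μM compound plus a scavenger, which stayed present throughout: NAC 5 mM, NaN3 5 mM, mannitol 50 mM, tiron 5 mM, sodium pyruvate 10 mM or Trolox 0.1 mM. Cells were held 1 h dark, then 1 h under visible light, stained 30 min with 10 μM DCFH-DA, trypsinized and analysed by flow cytometry. At least two independent experiments, n = 3.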

[5] = test system: HeLa; test: Induction of autophagy in human HeLa cells […] pretreated with wortmannin for 1 hr followed by irradiation schedule for 1 hr by MDC staining based confocal microscopic analysis; format: functional
[6] = test system: HeLa; test: Induction of ROS generation in human HeLa cells at 5 uM incubated for 1 hr in dark followed by irradiation with visible light for 1 hr under normoxic condition in presence of Trolox by DCFH-DA staining based flow cytometric analysis; format: functional, cell-based; conditions: time 2.0 hrs; how it was run: as §1
[7] = test system: HeLa; test: Induction of ROS generation in human HeLa cells at 5 uM incubated for 1 hr in dark followed by irradiation with visible light for 1 hr under normoxic condition in presence of 5 mM NAC by DCFH-DA staining based flow cytometric analysis; format: functional, cell-based; conditions: time 2.0 hrs; how it was run: as §1
[8] = test system: HeLa; test: Induction of ROS generation in human HeLa cells at 5 uM incubated for 1 hr in dark followed by irradiation with visible light for 1 hr under hypoxic condition in presence of 5 mM NAC by DCFH-DA staining based flow cytometric analysis; format: functional, cell-based; conditions: time 2.0 hrs; how it was run: as §1
[9] = Drug uptake in mitochondria of human HeLa cells assessed as drug accumulation at 1 uM measured after 30 mins by confocal microscopic analysis; format: ADME; conditions: 0.5 h
How it was run: (§2)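 HeLa cells in high-glucose DMEM with 10% fetal calf serum were seeded on glass-bottom dishes for 24 h, then loaded with compound for 30 min at 37 °C. They were washed three times with DPBS and kept in phenol-red-free low-glucose DMEM. Live cells were imaged by confocal microscopy at 37 °C with 5% CO2, excited at 561 nm, with emission collected from 570 to 670 nm.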

[10] = test system: HeLa; test: Induction of ROS generation in human HeLa cells at 5 uM incubated for 1 hr in dark followed by irradiation with visible light for 1 hr under normoxic condition in presence of NaN3 by DCFH-DA staining based flow cytometric analysis; format: functional, cell-based; conditions: time 2.0 hrs; how it was run: as §1
[11] = Drug uptake in human HeLa cells at 1 uM incubated for 30 mins by confocal microscopic analysis; format: ADME, cell-based; conditions: 0.5 h; how it was run: as §2
[12] = Drug uptake in nucleolus of human HeLa cells assessed as drug accumulation at 1 uM measured after 30 mins by confocal microscopic analysis; format: ADME, subcellular; conditions: 0.5 h; how it was run: as §2
[13] = test system: HeLa; test: Induction of apoptosis in human HeLa cells assessed as increase in early apoptotic cells at 0.5 uM incubated for 30 mins in dark measured after 24 hrs by Annexin V-FITC/ Propidium iodide staining based flow cytometry analysis; format: functional, cell-based; conditions: time 24.5 hrs
How it was run: (§3)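 HeLa cells were seeded at 1.5 × 10^5/well overnight and treated for 0.5 h, with or without 1 h visible-light irradiation, followed by 24 h recovery. Cells were trypsinized, resuspended in binding buffer, labelled with FITC-Annexin V and propidium iodide for 15 min at room temperature in the dark, and analysed by flow cytometry. Cisplatin (30 μM) served as positive control.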

[14] = test system: HeLa; test: Induction of autophagy in human HeLa cells assessed as increase in MDC-positive autophagic vesicles at 0.5 uM preincubated for 30 mins followed by light irradiation for 1 hr and further incubated for 6 hrs in drug-free medium by MDC staining based confocal microscopic analysis; format: functional, cell-based; conditions: time 1.5 hrs
How it was run: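 HeLa cells were seeded at 1.5 × 10^4 cells/cm2 in chamber slides and given 0.5 h compound incubation, then 1 h visible-light irradiation. Medium was replaced for a 6 h recovery. Cells were stained with monodansylcadaverine (0.05 mM in PBS, 10 min, 310 K) and imaged by confocal microscopy (ex 405 nm). Vacuoles were counted in at least 10 cells from two experiments. Controls were starvation in EBSS for 2 h and resveratrol 50 μM for 2 h.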

[15] = test system: HeLa; test: Induction of mitochondrial membrane potential loss in human HeLa cells at 0.5 uM measured after 24 hrs by JC-1 dye-based flow cytometric analysis; format: functional, cell-based
How it was run: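 HeLa cells were seeded at 1.5 × 10^5 in 12-well plates for 24 h and treated for 24 h. Vehicle control held 0.4% DMSO and antimycin A (50 μM) served as positive control. Cells were stained with JC-1 (1 μM, 20 min) and analysed by flow cytometry (10^4 events; ex 488 nm; green 530 nm and red 585 nm channels). At least two independent experiments.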

[16] = test system: HeLa; test: Induction of ROS generation in human HeLa cells assessed as increase in intracellular ROS level at 5 uM incubated for 1 hr in dark followed by irradiation with visible light for 1 hr under hypoxic condition by DCFH-DA staining based flow cytometric analysis; format: functional, cell-based; conditions: time 2.0 hrs; how it was run: as §1
[17] = Induction of singlet oxygen generation in air-saturated DCM solution assessed as reduction in 1,3-diphenylisobenzofuran absorption irradiated with 505 nanometer green light by DPBF-based assay; format: functional
[18] = test system: HeLa; test: Induction of apoptosis in human HeLa cells assessed as increase in early apoptotic cells at 0.5 uM preincubated for 30 mins in dark followed by irradiation for 1 hr and measured after 24 hrs by Annexin V-FITC/ Propidium iodide staining based flow cytometry analysis; format: functional, cell-based; conditions: time 25.5 hrs; how it was run: as §3
[19] = Selectivity index, ratio of IC50 for cytotoxicity against CHO cells to IC50 for antiproliferative activity against A2780 cells; format: toxicity, cell-based; conditions: Chinese hamster (CHO cells); human (A2780 cells), CHO cells versus A2780 cells; read-out: Ratio IC50
How it was run: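 Selectivity factor is the IC50 in CHO cells over the IC50 in A2780 cells. Both were measured after 48 h of continuous treatment by MTT.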

Structure (SMILES): CN(C)c1ccc2c(c1)O/C(=C(/C#N)c1cc[n+](C)cn1)C=C2C(F)(F)F
- selectivity ratio [1]: 4.2

- Drug uptake [9]: Active
- Drug uptake [11]: Active
- Drug uptake [12]: Not Active
Structure (SMILES): CCCCCC[n+]1ccc(/C(C#N)=C2/C=C(C)c3ccc(N(CC)CC)cc3O2)cc1
- Activity [2]: inactive
- Activity [3]: Active
- Activity [4]: inactive
- Activity [5]: inactive
- Activity [6]: inactive
- Activity [7]: inactive
- Activity [8]: inactive
- Activity [10]: inactive
- selectivity ratio [1]: 1.1
- Activity [13]: Active
- Activity [14]: Active
- Activity [15]: Active
- Activity [16]: inactive
- Activity [17]: Active
- Activity [18]: Active

Structure (SMILES): CN(C)c1ccc2c(c1)O/C(=C(/C#N)c1cc[n+](C)cc1)C=C2C(F)(F)F
- selectivity ratio [19]: > 5.1

Structure (SMILES): CCN(CC)c1ccc2c(c1)O/C(=C(/C#N)c1cc[n+](CC(=O)NCCCNC(=O)OC(C)(C)C)cc1)C=C2C
- selectivity ratio [1]: 2.7
